Published values from different studies.
pIC50: −log10 of the molar value.
Cell line: A549
Observed: cell growth or viability

Structure (SMILES) | method | time | pIC50
COc1ccnc(COc2ccc(NC(=O)Nc3ccc(F)cc3)cc2)c1OC | MTT | 72 h | 4.63
O=C(/C=C/C=C/c1ccc2c(c1)OCO2)N1CCCCC1 | SRB |  | 3.55
c1ccc2cc(-c3nnc(NC4CCCCC4)[nH]3)ccc2c1 |  | 48 h | 5.91
COc1cc2ncnc(Nc3ccc(F)c(Cl)c3)c2cc1NC(=O)N/N=C/c1cccn1CCCN1CCOCC1 | MTT | 72 h | 5.73
CC(C)(C)NC(=O)NNC(=O)c1ccc(Nc2nccc(-c3ccc(Cl)cc3)n2)cc1 | MTT |  | 4.71
Nc1ccc(Cl)c[n+]1[Pt-2]([Cl])([Cl])[n+]1cc(Cl)ccc1N | MTT | 48 h | 5.20
C/C=C/C(=O)Nc1cc(Nc2nc(Nc3cnn(C)c3)c3sccc3n2)c(OC)cc1N(C)CCN(C)C | MTT |  | 4.59
COc1cc(Nc2nccc(-c3cnn4nc(OC)ccc34)n2)cc(C(F)(F)F)c1 | ATP luminescence |  | 6.33
CCN(CC)CCn1cccc1/C=N/NC(=O)Nc1cc2c(Nc3ccc(F)c(Cl)c3)ncnc2cc1O[C@H]1CCOC1 | MTT | 72 h | 5.80
CC1=C(O)C(=O)C=C2C1=CC=C1[C@@]2(C)CC[C@@]2(C)[C@@H]3C[C@](C)(C(=O)OCCCCCCCO)CC[C@]3(C)CC[C@]12C | MTT | 48 h | < 4.00
CS(=O)(=O)c1ccc(-n2cc(/C=N/N=c3\[nH]c(-c4ccc(Br)cc4)cs3)c(-c3ccc(Br)cc3)n2)cc1 | MTT | 48 h | 5.03
Cc1ccc(-c2ccc(O)cc2)c(C(=C2C=CC(=O)C=C2)c2ccc(O)cc2)c1C#Cc1ccc(O)cc1 | MTT | 48 h | 4.75
COc1cc(N(C)CCN(C)C)c(NC(=O)/C=C/C(C)C)cc1Nc1nc(N2CCc3sccc3C2)c2sccc2n1 | MTT |  | < 4.30
O=C(CN1C(=O)/C(=C/c2cccc(Br)c2)SC1=S)Nc1ccccc1 | MTT |  | 4.59
C=CC(=O)Nc1cc(Nc2nc(N3CCc4sccc4C3)c3cccnc3n2)c(OC)cc1N1CCC(N(C)C)CC1 | MTT |  | 6.41
NNc1nc(NCc2ccccc2)nc(Nc2ccc(Br)cc2)n1 | SRB | 72 h | < 4.52
COc1cc2ncnc(Nc3ccc(F)c(Cl)c3)c2cc1NC(=O)N/N=C/c1cccn1CCN1CCCC1 | MTT | 72 h | 6.46
CN1C(=O)/C(=N\NC(=O)c2cc3ccccc3[nH]2)c2cc(Br)ccc21 |  |  | 5.83
O=C(N/N=C/c1cccn1CCN1CCCCC1)Nc1cc2c(Nc3ccc(F)c(Cl)c3)ncnc2cc1O[C@H]1CCOC1 | MTT | 72 h | 5.45
COc1ccccc1C#CCNCC(O)COc1cccc2[nH]c3ccccc3c12 (stereo not shown) | CCK-8 | 72 h | < 4.00

Structure (SMILES) | method | time | pIC50
Cc1ccc(C)n1-c1ccc(-c2nnc(-c3c(Cl)cccc3Cl)[nH]2)cc1 | MTT | 72 h | 3.64
COc1ccccc1OCCN1CCOC(COc2cccc3[nH]c4ccccc4c23)C1 (stereo not shown) | CCK-8 | 72 h | < 4.00
CC1=C(O)C(=O)C=C2C1=CC=C1[C@@]2(C)CC[C@@]2(C)[C@@H]3C[C@](C)(C(=O)OCCCCCCCCO)CC[C@]3(C)CC[C@]12C | MTT | 48 h | 5.38
Cc1c(OCC(F)(F)F)ccnc1COc1ccc(NC(=O)Nc2ccc(F)cc2)cc1 | MTT | 72 h | 5.27
Oc1ccc(-c2csc(Nc3ccc4c(O)ncnc4c3)n2)cc1 | MTT |  | 4.51
COc1cc(-c2nc(C(=O)Nc3nnc(-c4cc5ccccc5n4C)s3)cc3c2[nH]c2ccccc23)cc(OC)c1OC | MTT | 72 h | 5.11
COc1ccc(C(=O)O[C@@H]2CN3Cc4c(cc5c(c4OC)OCO5)[C@@]24C=C[C@H](OC)C[C@@H]34)cc1 | WST-1 |  | < 5.00
Cc1nc(Nc2ncc(C(=O)Nc3c(C)cccc3Cl)s2)cc(N2CCN(CCO)CC2)n1 | MTT | 48 h | 4.93
O=C1NC(=NCc2cccs2)S/C1=C\c1ccc2ncccc2c1 |  |  | < 5.00
CC(=O)O[C@H]1C(=O)[C@@]2(C)[C@H]([C@H](OC(=O)c3ccccc3)[C@]3(O)C[C@H](OC(=O)[C@H](O)[C@@H](NC(=O)c4ccccc4)c4ccccc4)C(C)=C1C3(C)C)[C@]1(OC(C)=O)CO[C@@H]1C[C@@H]2O | SRB |  | 7.52
O=C(NC(=S)NCCNC(=S)NC(=O)c1ccc2ccccc2c1)c1ccc2ccccc2c1 |  | 48 h | 5.56
CN1CCN(CCn2cccc2/C=N/NC(=O)Nc2cc3c(Nc4ccc(F)c(Cl)c4)ncnc3cc2O[C@H]2CCOC2)CC1 | MTT | 72 h | 5.52
CCC(=O)Nc1cc(Nc2nc(N3CCOCC3)c3sccc3n2)c(OC)cc1N(C)CCN(C)C | MTT |  | < 4.30
COc1ccccc1NCCCNCC(O)COc1cccc2[nH]c3ccccc3c12 (stereo not shown) | CCK-8 | 72 h | 4.97
Cc1cccc(NC(=O)NNC(=O)c2ccc(Nc3nccc(-c4ccccn4)n3)cc2)c1 | MTT |  | < 4.40
CCN(CC)CCNC(=O)c1c(C)[nH]c(/C=C2\C(=O)Nc3ccc(F)cc32)c1C |  |  | 5.51
CCOC(=O)/C=C1\S/C(=N\C(=O)c2ccc3ccccc3c2)N(C2CCCCC2)C1=O |  | 48 h | 4.86
Cn1c(=O)c2c(ncn2Cc2nnc(SCC(=O)Nc3ccc(Cl)c(Cl)c3)n2-c2ccccc2)n(C)c1=O | MTT |  | 4.09
Cc1c(OCC(F)(F)F)ccnc1COc1ccc(NC(=O)Nc2cccc(C(F)(F)F)c2)cc1 | MTT | 72 h | 5.58
COc1ccccc1OCCN(C)CC(O)COc1cccc2[nH]c3ccccc3c12 (stereo not shown) | CCK-8 | 72 h | 4.48
